From ChEMBL document CHEMBL1649438, “Activities of ceftobiprole and other cephalosporins against extracellular and intracellular (THP-1 macrophages and keratinocytes) forms of methicillin-susceptible and methicillin-resistant Staphylococcus aureus” (Antimicrob Agents Chemother, 2009) come the findings set out here.

Experiment [1] has as its system Staphylococcus aureus. In words: Antimicrobial activity against hospital-acquired vancomycin-resistant Staphylococcus aureus VRS1 infected in human THP-1 cells assessed as change in bacterial count after 24 hrs. The conditions noted are these: VRS1, THP-1, 24 h. The experiment is classed as functional, cell-based. The method in brief:
(§1)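 THP-1 macrophages infected as described previously, with a postphagocytosis inoculum of 1.5 × 10⁶ to 3.0 × 10⁶ CFU/mg cell protein. Cells were exposed 24 h to increasing extracellular antibiotic concentrations. Response is the change in log10 CFU/mg protein from the inoculum (n = 3), fitted to a Hill function. E0 and Emax were extrapolated to infinitely low and high concentrations. EC50 and static concentration (graphical interpolation) are expressed as multiples of the broth MIC at pH 5.5 or 7.4.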

Experiment [2] deals with Staphylococcus aureus. In words: Antimicrobial activity against methicillin-susceptible Staphylococcus aureus […] infected in human THP-1 cells assessed as bacterial count per mg of cell protein at low extracellular compound concentration after 24 hrs at pH 7.4. The experiment is classed as functional. The settings on record: pooled result: one value given for 6 cell lines, strains, targets or settings. The method in brief:
(§2)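 Human THP-1 macrophage-like cells were infected with S. aureus to a postphagocytosis inoculum of 1.5 × 10^6 to 3.0 × 10^6 CFU/mg cell protein. Cells were then exposed 24 h to increasing extracellular antibiotic concentrations. Response was the log10 CFU change per mg protein from the postphagocytosis inoculum, n = 3. A Hill function was fitted on log-transformed axes. E0 and Emax were extrapolated to infinitely low and high concentrations. Cs was read by graphical interpolation. Concentrations were expressed as multiples of the broth MIC at pH 5.5 or pH 7.4.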

The test system of experiment [3] is Staphylococcus aureus. In words: Antimicrobial activity against methicillin-susceptible Staphylococcus aureus […] infected in human THP-1 cells assessed as change in bacterial count after 24 hrs at pH 7.4. The experiment is classed as functional, organism-based. The settings on record: THP-1, 24 h. The method in brief: as §1
Experiment [4] relates to Staphylococcus aureus. The experiment in a line: Antimicrobial activity against Panton-valentine leucocidin-positive community-acquired methicillin-resistant Staphylococcus aureus N4090440 infected in human THP-1 cells assessed as change in bacterial count after 24 hrs. The class given is functional, organism-based. The conditions noted are these: N4090440, THP-1, 24 h. In short, it runs like this: (§3)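 THP-1 human macrophages infected with S. aureus (postphagocytosis inoculum 1.5 × 10^6 to 3.0 × 10^6 CFU/mg cell protein), then incubated 24 h with increasing extracellular antibiotic concentrations. Change in log10 CFU/mg cell protein from the postphagocytosis inoculum, n = 3. Hill function fitted on log-transformed data. Low-concentration value (E0) and high-concentration value (Emax) are extrapolated. Where a pH is given, concentrations are expressed as multiples of the broth MIC at that pH.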

The test system of experiment [5] is Staphylococcus aureus. In words: Antimicrobial activity against hospital-acquired vancomycin-resistant Staphylococcus aureus VRS1 infected in human THP-1 cells assessed as bacterial count per mg of cell protein at low extracellular compound concentration after 24 hrs. The experiment is classed as functional. In short, it runs like this: as §1
The subject of experiment [6] is Staphylococcus aureus. In words: Antimicrobial activity against Panton-valentine leucocidin-positive community-acquired methicillin-resistant Staphylococcus aureus N4090440 infected in human THP-1 cells assessed as bacterial count per mg of cell protein at low extracellular compound concentration after 24 hrs. The experiment is classed as functional. In short, it runs like this:
as §3

Experiment [7] relates to Staphylococcus aureus. In words: Antimicrobial activity against hospital-acquired methicillin-resistant Staphylococcus aureus […] infected in human THP-1 cells assessed as change in bacterial count after 24 hrs at pH 5.5. The class given is functional, organism-based. The settings on record: THP-1, 24 h. In short, it runs like this:
as §1

Experiment [8] has as its system Staphylococcus aureus. In words: Bacteriostatic activity against methicillin-susceptible Staphylococcus aureus […] infected in human THP-1 cells assessed as change in bacterial count after 24 hrs at pH 7.4. The class given is functional. In short, it runs like this: as §2
In experiment [9] the test system is Staphylococcus aureus. In words: Antimicrobial activity against Panton-valentine leucocidin-positive community-acquired methicillin-resistant Staphylococcus aureus N4042228 infected in human THP-1 cells assessed as change in bacterial count after 24 hrs. The conditions noted are these: N4042228, THP-1, 24 h. The class given is functional, organism-based. In short, it runs like this:
as §3

Each structure is given as a SMILES string. Converted amounts (≈) assume the structure as drawn.

As to `Nc1nc(/C(=N/O)C(=O)N[C@@H]2C(=O)N3C(C(=O)O)=C(/C=C4\CCN([C@@H]5CCNC5)C4=O)CS[C@H]23)ns1` [CEFTOBIPROLE], the EC50 in the experiment with Staphylococcus aureus [1] was found to be 0.25 µg/mL (≈ 0.468 µM); with Staphylococcus aureus [3], 0.2 × MIC; in the experiment with Staphylococcus aureus [4], 0.08 µg/mL (≈ 0.15 µM); in the experiment with Staphylococcus aureus [7], 0.77 ×MIC; in the experiment on Staphylococcus aureus [9], 0.07 µg/mL (≈ 0.131 µM). Moreover, the log10cfu in the experiment with Staphylococcus aureus [2] is reported as 3.06; in the experiment with Staphylococcus aureus [5], 2.57; with Staphylococcus aureus [6] it was 3.39. For the same compound, the Activity in the experiment with Staphylococcus aureus [8] amounted to 0.6 × MIC.
